PubChem BioAssay AID1217 (Sanford-Burnham Center for Chemical Genomics, 2008)
The whole screen tested about 190,000 compounds, of which about 1,300 (0.68%) were called active.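 How the source made its calls: active means primary screen inhibition at 20 µM above a set limit (cut at about 50% in these data); inactive means the rest.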 What follows is part of a selection rich in actives, with near analogues and random picks from the rest.

Each molecule was assayed on diaphorase (Clostridium kluyveri) (assay: compounds blocking diaphorase resazurin reduction – biochemical, uHTS, resorufin fluorescence, counter-screen for diaphorase-coupled primary assays, primary screen (AID 1217;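 further: plate controls were DMSO with full reaction for no effect and wells lacking NADH for full effect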)). Settings: diaphorase resazurin-to-resorufin fluorescence, NADH, 16 min; at 20 µM; active compounds read high; bacterial (C. kluyveri) enzyme, not human.
Summary of the method: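 System: Diaphorase enzyme from Clostridium kluyveri | Amount: Enzyme working solution with 0.14 U/mL diaphorase | Benchmarks: No-NADH positive control and DMSO neutral control | Signal: Fluorescence of resorufin formed from resazurin, Ex 544/Em 590 nm | Schedule: 16-min room-temperature incubation before reading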

| Structure (SMILES) | inhibition |
| --- | --- |
| Cc1nn(-c2ccccc2)c(C)c1C(=O)OCC(=O)NC(=O)NC1CCCCC1 | 57.3% (active) |
| CCn1c(=O)cc(O)c2ccccc21 | 8.6% (inactive) |
| Cc1cccc(OP(=O)(Nc2c(C)n(C)n(-c3ccccc3)c2=O)Oc2cccc(C)c2)c1 | 14.1% (inactive) |
| Cc1cc(C)c(C#N)c(SCc2[nH]nc3c2C(c2ccccc2)C(C#N)=C(N)O3)n1 (stereo unspecified) | 53% (active) |
| COc1ccc(CS(=O)/C(Cl)=C(/Cl)C(=O)Nc2ccc(OC)nc2)cc1 (stereo unspecified) | 1% (inactive) |
| Oc1ccc(/C=N/Nc2ccc(C(F)(F)F)cn2)cc1O | 53.7% (active) |
| Cc1csc(SCC(=O)Nc2sccc2C#N)n1 | -2.4% (inactive) |
| Cc1cc(-c2csc(N)n2)c(C)n1-c1ccccc1 | 19.9% (inactive) |
| O=C1OCC2=C1C(c1ccccc1)CC(=O)N2c1cccc(F)c1 (stereo unspecified) | -4.2% (inactive) |
| CN(C)CCN=c1cc(-c2ccccc2)oc2ccc(Cl)cc12 | -1.4% (inactive) |
| Cc1ccnc(-n2sc3ccccc3c2=O)n1 | 57% (active) |
| Cc1nc(-c2ccccc2)cn2c1nc1ccccc12 | 16% (inactive) |
| Cc1ccc(S(=O)(=O)CC(=O)Nc2c(C)n(C)n(-c3ccccc3)c2=O)cc1 | -0.5% (inactive) |
| Cn1c2ccccc2c(=O)c2c(O)cccc21 | -1% (inactive) |
| c1coc(-c2nc3nc4ccccc4n3nc2-c2ccco2)c1 | 57.8% (active) |
| COCCCNC(=O)Cn1c(=O)n(Cc2ccccc2Cl)c(=O)c2cc(OC)c(OC)cc21 | 9.4% (inactive) |
| CC(Sc1nc2c([nH]c3ccccc32)c(=O)n1C)c1ccccc1 (stereo unspecified) | 2.9% (inactive) |
| O=C(N/N=C/c1ccc2c(c1)OCO2)C(=O)N1CCCC1 | -1.9% (inactive) |
| Cc1cccc(NC(=O)c2sc3nc4c(c(-c5ccco5)c3c2N)CCC4)c1 | 61.2% (active) |
| Cc1ccc(N(C(=O)Cc2cccs2)C2C=CS(=O)(=O)C2)cc1Cl (stereo unspecified) | 12.1% (inactive) |
| O=C(Cc1cccs1)Nc1nnc(SCc2ccc(F)cc2)s1 | 11.1% (inactive) |
| CN(Cc1cc2cc(F)ccc2[nH]1)Cc1nc(-c2cnccn2)no1 | 15.3% (inactive) |
| Cc1cccc(C)c1NC(=O)CSc1nnc(-c2ccccc2)n1Cc1ccc2c(c1)OCO2 | -6.5% (inactive) |
| Cc1ccc(-c2n[nH]c(=S)n2/N=C/c2cc3c(cc2[N+](=O)[O-])OCO3)cc1 | 69.3% (active) |

| Structure (SMILES) | inhibition |
| --- | --- |
| NC(=O)Cc1ccc2sc(-c3ccccc3)nc2c1 | 12.5% (inactive) |
| Fc1ccccc1N=C1Nc2cccc3cccc1c23 | 12.1% (inactive) |
| CN1C(=O)C(CC(=O)Nc2ccccc2)S/C1=N/c1nccs1 (stereo unspecified) | -11.3% (inactive) |
| CCOc1ccc2[nH]c(=O)c(C(c3nnnn3CCOC)N3CCOCC3)cc2c1 (stereo unspecified) | 5.8% (inactive) |
| COc1ccc(NC(=S)NCCN2CCC(C)CC2)cc1 | -1.3% (inactive) |
| O=C(CSc1nc2ccccc2[nH]1)Nc1nc(-c2ccccc2)c(-c2ccccc2)o1 | 12.3% (inactive) |
| CCn1c(O)c(N=NC(=O)c2cccc(S(=O)(=O)N3CCCCC3)c2)c2ccccc21 | 29.2% (inactive) |
| Cc1cc2c(cc1C)[n+](C)cn2CC(O)COCC1CC=CCC1 (stereo unspecified) | 1.5% (inactive) |
| CCCn1c(C)cc(C(=O)COC(=O)c2c(C)nn(-c3ccccc3)c2C)c1C | 18.9% (inactive) |
| CC(/C=N/NC(=O)c1ccncc1)=C\c1ccco1 | 5.5% (inactive) |
| CCNCc1cc2cc(C)ccc2[nH]c1=O | 20% (inactive) |
| N#CC1=C(N)Oc2[nH]c(=S)[nH]c(=O)c2C12C(=O)Nc1ccccc12 (stereo unspecified) | 25.5% (inactive) |
| Cc1coc2c(O)cc3c(c12)OC1(N2CCCCC2)C(=O)NCCCC31 (stereo unspecified) | 56.1% (active) |
| OC(COCc1ccco1)CN1CCN(c2ccccc2)CC1 (stereo unspecified) | 3.1% (inactive) |
| O=C(OCc1cc(Cl)ccc1OC(F)F)c1cccnc1 | 10.6% (inactive) |
| CCN(CC)c1ccc2cc(C(N)=O)/c(=N\NC(=O)c3ccncc3)oc2c1 | 25% (inactive) |
| COc1ccc(C(=O)N/N=c2\oc3ccccc3cc2C(N)=O)cc1 | 75.5% (active) |
| CCOc1cccc(C(=O)Nc2cccnc2)c1 | -6.7% (inactive) |
| C=CCOc1cccc(CNn2cn[nH]c2=S)c1 | 14% (inactive) |
| Cc1c(CN2CCCC(C(=O)c3cccc(Cl)c3)C2)c(=O)n(-c2ccccc2)n1C (stereo unspecified) | 15.1% (inactive) |
| Cc1csc(NC(=O)NC2(C(F)(F)F)Oc3ccccc3O2)n1 | 38.6% (inactive) |
| COC(=O)/C=C\C(=O)Nc1cccc([N+](=O)[O-])c1 | -5.8% (inactive) |
| COc1ccccc1Oc1ccc(S(=O)(=O)Nc2cccnc2)cc1 | 9.6% (inactive) |
| COc1ccc(Nc2nc(N)nc(CSC(=S)N3CCC(C)CC3)n2)cc1 | 28.1% (inactive) |

| Structure (SMILES) | inhibition |
| --- | --- |
| OCCC1CN(Cc2cccc(OC3CCCC3)c2)CCN1Cc1ccsc1 (stereo unspecified) | 8.6% (inactive) |
| CCc1cc(C(N)=O)c(NC(=O)c2ccc(OC)cc2)s1 | 21.1% (inactive) |
| CCOc1ccccc1Nc1ccc(C(=O)O)cc1[N+](=O)[O-] | 9.2% (inactive) |
| COc1ccc(C=Nc2cccc3ncccc23)cc1 | 39.7% (inactive) |
| O=C(Nc1ccccc1-c1ccccc1)c1cccs1 | 7.8% (inactive) |
| Cc1c(Cl)cccc1NC(=O)CSc1ccc(-c2cccnc2)nn1 | -1.3% (inactive) |
| COc1cccc(OC)c1C(=O)NC(=S)Nc1ccc(N2CCOCC2)c(Cl)c1 | 27.9% (inactive) |
| CC(/C=N/NC(=O)c1cc(-c2ccc3ccccc3c2)n[nH]1)=C\c1ccco1 | 5.2% (inactive) |
| CCn1cc(C(=O)NCC2COc3ccccc3O2)c2cc(OC)c(OC)cc2c1=O (stereo unspecified) | 7.1% (inactive) |
| CCCCNC(=O)c1ccc(-n2c(=S)[nH]c3ccccc3c2=O)cc1 | 6.2% (inactive) |
| O=C(C1CCN(S(=O)(=O)c2ccc(Br)s2)CC1)N1CCN(C2CCCCC2)CC1 | 18.2% (inactive) |
| Cc1cc(C)c2c(n1)sc1c(=O)n(-c3ccccc3)c(=O)[nH]c12 | 59.3% (active) |
| CCOC(=O)C1(S(=O)(=O)c2ccccc2)CCN(Cc2ccccc2)CC1 | 16.8% (inactive) |
| FC(F)(F)c1cccc(N/N=C/c2ccccc2)c1 | 23.2% (inactive) |
| Cc1nc2sc(C(=O)c3ccccc3)c(N)c2c2c1CCCC2 | 28.7% (inactive) |
| CC(C)(C)C1CCC(C(=O)Nc2cccnc2)CC1 (stereo unspecified) | 6.1% (inactive) |
| Brc1ccc(CSc2ccc(-c3ccco3)nn2)cc1 | 6.5% (inactive) |
| CC1=C/C(=N\OS(=O)(=O)c2ccccc2)C=CC1=O | 71.4% (active) |
| Cc1nccn1CC(=O)N/N=C/c1ccc(O)c(O)c1 | 50.4% (active) |
| COc1ccc(OC)c(Nc2nc(-c3ccc(O)c(O)c3)cs2)c1 | 57.4% (active) |
| CN1CCN(CC(=O)Nc2cccc([N+](=O)[O-])c2)CC1 | 12% (inactive) |
| NC(=O)c1sc2nc3c(c(-c4ccccc4)c2c1N)CCC3 | 36.8% (inactive) |
| CC(=O)Nc1cccc(-c2nc3ccccc3s2)c1C | 6.8% (inactive) |
| Cc1ccnc(N2CCC(C(=O)NC3CCCCCC3)CC2)n1 | 0.8% (inactive) |

| Structure (SMILES) | inhibition |
| --- | --- |
| CCOc1cc(/C=N/NC(=O)c2ccc(CSc3nncn3C)cc2)ccc1OCC(=O)N1CCOCC1 | -14% (inactive) |
| COc1cc(CNCCN(C)C)ccc1OCc1c(F)cccc1Cl | 3.9% (inactive) |
| Cn1c(=O)c([N+](=O)[O-])c(Oc2ccccc2)c2ccccc21 | 82.2% (active) |
| S=C(Nc1ccc2c(c1)OCO2)N1CCCC1 | 3.4% (inactive) |
| CCOc1ccc(-n2c(O)c(/C=N/c3ccnn3Cc3ccncc3)c3ccccc3c2=O)cc1 | -12.9% (inactive) |
| O=c1c(-c2ccccc2)coc2cc(O)ccc12 | -8.4% (inactive) |
| COc1ccc(OC)c(C(c2nnnn2C(C)(C)C)N2CCc3ccccc3C2)c1 (stereo unspecified) | 29.8% (inactive) |
| c1ccc(-c2nnc3n2NC(c2ccc4c(c2)OCO4)S3)cc1 (stereo unspecified) | 50% (active) |
| N#CC1(NC(=O)COc2ccc3oc4ccccc4c3c2)CCCCC1 | -0.7% (inactive) |
| COc1ccc(-c2csc(Nc3ccc(O)cc3)n2)cc1 | -2.2% (inactive) |
| Cc1ccc(S(=O)(=O)N/N=C\c2cc3c(cc2[N+](=O)[O-])OCO3)cc1 | 37.8% (inactive) |
| COc1ccc(C(=O)Nc2cccnc2)cc1C(=O)Nc1cccnc1 | -17.7% (inactive) |
| COc1ccc(OC)c2[nH]c(=O)c(CCNC(=O)C(C)(C)C)cc12 | 2.9% (inactive) |
| COc1ccc(N2CCN(CCCNC(=O)C3CCN(S(=O)(=O)N4CCOCC4)CC3)CC2)cc1 | 0.3% (inactive) |
| c1ccc(CSc2nnc(-c3ccco3)c(-c3ccco3)n2)cc1 | 52.9% (active) |
| Cc1ccc(C)c(-n2cc(CN3CCN(C(=O)c4ncn[nH]4)CC3)c(-c3ccccc3)n2)c1 | 13.7% (inactive) |
| CCOC(=O)C1(CC2CCCCO2)CCN(Cc2nc(-c3cccs3)oc2C)CC1 (stereo unspecified) | 56.2% (active) |
| COc1cc(N/C=C2\CC(=O)NC(C)=C2C#N)cc(OC)c1OC | 51.1% (active) |
| CCN1CCN(C(c2cccnc2)c2cc(Cl)c3cccnc3c2O)CC1 (stereo unspecified) | 54.7% (active) |
| CC(=O)c1c(-c2ccccc2)c2ccccc2[nH]c1=O | 17.9% (inactive) |
| C(=C\c1ccccc1)/CSc1nnc(-c2cccnc2)n1Cc1ccco1 | 53.4% (active) |
| CCOC(=O)N1CCN(C(c2cccnc2)c2ccc3cccnc3c2O)CC1 (stereo unspecified) | 48.3% (inactive) |
| O=C(OCC(=O)N1CCOCC1)c1ccc(N2CCOCC2)c([N+](=O)[O-])c1 | 3.6% (inactive) |
| Cc1cccc(Oc2c([N+](=O)[O-])c(=O)n(C)c3ccccc23)c1 | 94.1% (active) |
